p47phox inh = p47phox/p22phox peptide binding inhibitors, primary screen, biochemical, uHTS, NADPH oxidase regulatory subunit. Neutrophil cytosol factor 1 (Homo sapiens), P14598. fluorescence polarization, 2 h. inhibition, % at 24.7 µM. hit rate 0.53% among 220,000. AID 1274, 2008;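 active = inhibition above about 30%, limit read from the data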
RBBP9 inhibitor = human RBBP9 inhibitors, primary screen, biochemical, fluorescence polarization, FP-Rh probe, HTS | recombinant RBBP9 | inhibition, % at 7.94 µM | hit rate 0.2% among 220,000;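 active = inhibition above the campaign mean of all tested compounds plus 3 SD, cut at about 14% in these data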
Target sequence (O75884 whole entry, looked up): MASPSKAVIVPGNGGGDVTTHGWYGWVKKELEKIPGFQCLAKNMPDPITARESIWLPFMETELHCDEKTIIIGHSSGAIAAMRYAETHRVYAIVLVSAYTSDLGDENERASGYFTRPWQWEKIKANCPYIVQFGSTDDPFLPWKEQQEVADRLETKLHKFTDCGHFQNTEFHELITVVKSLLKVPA
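Measured by – fluorescence polarization · Test system – RBBP9 protein · Input – 2.5 µM RBBP9 dispensing solution, before mixing · Measure – percent inhibition from mP, scaled between DMSO and no-protein wells · Benchmarks – DMSO-treated enzyme wells and wells lacking RBBP9 · Times – preincubation 30 min plus labeling 45 min at 25 °C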
14-3-3 Bad inh = inhibitors of 14-3-3 zeta/Bad binding, primary screen, biochemical, TR-FRET, bovine 14-3-3 zeta; hit rate 0.71% among 220,000; inhibition, % at 21.7 µM; TR-FRET 14-3-3zeta/Dy647-pBad peptide displacement, 1 h;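 active = inhibition above about 70%, limit read from the data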
Cl transport mod = KCC2 cotransporter modulators, thallium flux, primary screen, cell-based, HEK293 KCC2, FluoZin-2 fluorescence, MLSMR; KCC2 cells, thallium flux FluoZin-2 fluorescence; B-score of Tl+ flux slope (higher = more flux/activation; lower = inhibition) at 10 µM; hit rate 2.2% among 190,000; AID 1456, 2008;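 active = thallium flux slope and its plate-corrected score both differing from the plate sample mean at a set confidence after two filtering rounds, in either direction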;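 also: slope of fluorescence scaled to starting intensity during 10 to 20 s after thallium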
WT yeast gro inh = growth inhibition of WT strain, primary screen, mitochondrial fusion inhibitor project, WT and mutant strains, chemical genetic | hit rate 2.1% among 190,000 | inhibition, % at 10 µM | AID 1362, 2008 | mitochondrial fusion phenotypic screen; in the data active = inhibition above about 58%; tested in S. cerevisiae
ROMK primary = ROMK potassium channel modulators, primary screen, cell-based, thallium flux, MLSMR library; B-score at 10 µM; Tet-inducible ROMK, thallium flux fluorescence; actives lie on both sides; ATP-sensitive inward rectifier potassium channel 1 (Homo sapiens), P48048; AID 1918, 2009; hit rate 2% among 130,000;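 active = signal ratio slope over the read window, or its plate-corrected B-score, at least 3 SD from the plate mean, either direction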;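 also: B-score of the F/F0 ratio slope over 7 to 12 s after thallium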
Target sequence (P48048 whole entry, looked up): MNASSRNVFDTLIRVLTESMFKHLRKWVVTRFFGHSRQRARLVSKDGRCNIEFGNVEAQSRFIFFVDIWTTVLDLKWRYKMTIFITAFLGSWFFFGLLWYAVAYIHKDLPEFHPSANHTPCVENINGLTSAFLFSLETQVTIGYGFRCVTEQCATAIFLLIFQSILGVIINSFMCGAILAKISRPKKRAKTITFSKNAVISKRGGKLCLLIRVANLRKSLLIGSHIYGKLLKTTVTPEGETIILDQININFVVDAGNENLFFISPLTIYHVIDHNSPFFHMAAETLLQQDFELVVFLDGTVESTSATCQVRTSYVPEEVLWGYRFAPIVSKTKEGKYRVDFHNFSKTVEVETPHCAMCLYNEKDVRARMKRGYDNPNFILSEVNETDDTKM
Large screens that a line does not name were inactive; [ ] = remark or other dose. Shown are actives, neighbours in structure and some others; about 5.8% of the full set was active somewhere.

O=C(NCCCN1CCCCCC1)C1CC(=O)N(CCc2ccccc2)C1 (stereo unspecified)	p47phox inh 54.8 (no result: Cl transport mod)
Cc1ccc(NC(=O)/C(CN(C)C)=N\O)cc1	14-3-3 Bad inh 93[fluorescence artefact?] (no result: Cl transport mod)
COc1cc(CNc2ccc(S(N)(=O)=O)cc2)ccc1OCC(=O)NC1CCCCC1	none
CSCCC(=O)Nc1nc(-c2ccccn2)cs1	none
O=C(CCNc1ccc(F)cc1)c1cc2ccccc2o1	p47phox inh 62
CC1(C)CC(=O)C2=C(C1)Nc1cc3c(cc1C2c1ccc(F)cc1)OCO3 (stereo unspecified)	none (no result: ROMK primary)
CCOC(=O)Cc1nc(-c2cccc(C(F)(F)F)c2)no1	none
O=C(CSc1ccsc1[N+](=O)[O-])Nc1cc(F)ccc1F	14-3-3 Bad inh 83
CC(C)(C)c1[nH]nc2c1C(c1ccsc1)C(C#N)=C(N)O2 (stereo unspecified)	none
O=C1OC(c2ccc(F)cc2)=C/C1=C\c1ccc([N+](=O)[O-])o1	WT yeast gro inh 85
C/C(=N\NC(=O)c1cccnc1)c1ccc(OC2OCCOC2Oc2ccc(/C(C)=N/NC(=O)c3cccnc3)cc2)cc1 (stereo unspecified)	14-3-3 Bad inh 87
COc1ccccc1N(CC(=O)NCC1CCCO1)C(=O)CNS(=O)(=O)c1ccccc1 (stereo unspecified)	none (no result: WT yeast gro inh)
COCCn1nnnc1C(c1ccc(OC)cc1)N1CCN(c2ccccc2F)CC1 (stereo unspecified)	none (no result: Cl transport mod, ROMK primary)
N#C/C(=N\Nc1cccc(Cl)c1)C(=O)c1ccccc1	WT yeast gro inh 72
Cc1ccc(/C=C/C(=O)c2ccccc2O)cc1	none (no result: WT yeast gro inh)
Oc1[nH]c2ccccc2c1N=Nc1nc2ccccc2s1	Cl transport mod 6
NC(=O)CC(NC(=O)Cc1ccc(Br)cc1)c1ccc(NCCc2ccc(Cl)cc2)c([N+](=O)[O-])c1 (stereo unspecified)	none (no result: RBBP9 inhibitor, WT yeast gro inh, ROMK primary)
CC(C)Cn1c(N)c(C(=O)CSc2ccccc2)c(=O)n(C)c1=O	none
Cc1cc(Sc2nc(N(C)C)nc(N(C)C)n2)nc(Cl)n1	none
Cc1ccc(C(=O)/C=C/c2ccc3c(c2)OCO3)o1	none (no result: Cl transport mod, ROMK primary)
C=CCOC(=O)c1cc(-c2ccc(/C=C3\C(=O)NC(=O)C(C#N)=C3C)o2)ccc1Cl	p47phox inh 39, 14-3-3 Bad inh 92[fluorescence artefact?]
OCC1(CCOc2ccccc2)CCN(CC2=Cc3cc(Cl)ccc3OC2)CC1	WT yeast gro inh 90
CC1CCCC(NC(=S)Nc2cccc(S(=O)(=O)N(C)C)c2)C1C (stereo unspecified)	none
Cc1oc2c(c1C(=O)c1ccc(Cl)cc1)C(=O)C(=O)c1ccccc1-2	WT yeast gro inh 80 (no result: ROMK primary)
COC(=O)[C@@]1(Cc2ccc(F)cc2)[C@H]2c3cc(C(=O)N(C)C)n(C[C@H](O)CO)c3C[C@H]2CN1C(=O)c1ccccc1	none
Cc1[nH]ccc2c1[nH]c1cc(=O)ccc12	p47phox inh 46 (no result: WT yeast gro inh, ROMK primary)
CC(C)C1CC(CCN)(Cc2ccccc2)CCO1 (stereo unspecified)	none
CC(CC(=O)N1CCN(c2ccc(C(F)(F)F)cn2)CC1)n1ccnc1 (stereo unspecified)	none
CCN(CC(=O)Nc1c(C(=O)OC)[nH]c2ccc(Cl)cc12)c1ccc2c(c1)OCO2	WT yeast gro inh 68 (no result: ROMK primary)
Cc1cc([N+](=O)[O-])nn1CC(=O)NCc1nc2ccccc2[nH]1	p47phox inh 41 (no result: ROMK primary)
CCN1CCN(Cc2ccc(NC(=O)c3ccc(C)c(NC(=O)c4ccc5n[nH]nc5c4)c3)cc2C(F)(F)F)CC1	none (no result: RBBP9 inhibitor, WT yeast gro inh, ROMK primary)
Cn1c(Oc2ccc3c(c2)OCO3)nc2c1c(=O)n(Cc1ccccc1)c(=O)n2C	WT yeast gro inh 98 (no result: ROMK primary)
N#Cc1c(NC(=O)C2CC=CCC2C(=O)O)sc2c1CCCCCC2 (stereo unspecified)	none (no result: ROMK primary)
Cc1ccc(O)c(-c2cc(-c3ccccc3C)[nH]n2)c1	WT yeast gro inh 78
CCC1C(c2ccccc2)N(C)C(c2ccccc2)CC1(O)c1ccccc1 (stereo unspecified)	WT yeast gro inh 76.5 (no result: Cl transport mod, ROMK primary)
CCC(=O)NC1=C(NC(C)c2ccccc2)C(=O)c2ccccc2C1=O (stereo unspecified)	none
CCn1c(NC(=O)c2ccc(F)cc2)c2ccccc2nc1=O	WT yeast gro inh 58 (no result: ROMK primary)
CCCCCCOc1ccc(NC(=O)CC2C(=O)N(CC)C(=S)N2Cc2ccco2)cc1 (stereo unspecified)	WT yeast gro inh 61.7
CNc1ccc(Br)cc(C(=O)/C=C/c2cccc(Cl)c2Cl)c1=O	none (no result: Cl transport mod)
O=C(COc1ccccc1)NCC(=O)NC1=NCCS1	none (no result: ROMK primary)
CCOc1ccc(N2CC(C(=O)NC(C)C)CC2=O)cc1 (stereo unspecified)	WT yeast gro inh 60
CSc1ccccc1NC(=S)N/N=C/c1cccn1Cc1cccc(C)c1	WT yeast gro inh 63 (no result: p47phox inh, Cl transport mod)
O=C(/C=C/c1ccc2c(c1)OCO2)c1ccc(F)cc1	none
O=C(Cn1nnc(-c2cccs2)n1)NNC(=O)c1ccccc1Cl	none (no result: WT yeast gro inh)
CCOC(=O)c1c(N2C(=O)CC(Sc3ccccc3C(=O)O)C2=O)sc2c1CCCC2 (stereo unspecified)	none
O=[N+]([O-])c1ccc(C[n+]2cccc3ccc4cccnc4c32)cc1	WT yeast gro inh 59
S=c1[nH]ncn2c1cc1oc3ccccc3c12	none
CC(C)c1csc(CN2CCC(N3CCC(C(=O)N4CCOCC4)CC3)CC2)n1	none
CC1(c2ccccc2Cl)NC(=O)N(CC(=O)NCc2ccco2)C1=O (stereo unspecified)	none
O=C(NC(=S)Nc1ccc(S(=O)(=O)NC2CCCCC2)cc1)c1cccs1	WT yeast gro inh 64 (no result: ROMK primary)
CCCCCCNc1c([N+](=O)[O-])c(=O)sc2ccccc12	none
COc1ccc(CC(=O)NCC(=O)N/N=C(/C)c2ccco2)cc1	none
O=C(CSc1nc2sc3c(c2c(=O)n1-c1ccccc1)CCCC3)NCc1ccco1	none (no result: ROMK primary)
CC(NC(=O)/C(=C/c1ccc(OC(F)F)cc1)c1ccccc1)c1ccccc1 (stereo unspecified)	WT yeast gro inh 65 (no result: ROMK primary)
CN(C)c1ccnc(N(Cc2ccccc2)Cc2ccccc2)c1C#N	WT yeast gro inh 81
COc1cc2c(cc1N/C=C(\C#N)c1nc(-c3ccccc3)cs1)oc1ccccc12	14-3-3 Bad inh 86.1
O=C1CCCN1CC(CN1CCOCC1)Sc1nnnn1-c1ccccc1 (stereo unspecified)	14-3-3 Bad inh 79 (no result: Cl transport mod)
CCN(Cc1ccccc1)c1ccc(/C=N/NC(=S)NC(C)C)cc1	WT yeast gro inh 69
N#C/C(=N\Nc1ccc(Cl)cc1)C(=O)c1ccsc1	none (no result: WT yeast gro inh, ROMK primary)
COc1ccc(CN2C(=O)/C(=C/c3ccc(-c4ccc(Cl)c(C(=O)O)c4)o3)SC2=S)cc1	14-3-3 Bad inh 77
Cn1c(=O)c2c(SCC(=O)Nc3nccs3)nc(C3CC3)nc2n(C)c1=O	none (no result: WT yeast gro inh, ROMK primary)
CC1CCCC2(C1)NC(=S)c1c(sc3c1CCCC3)N2 (stereo unspecified)	Cl transport mod 53.9
Cc1ccc(Oc2cc([N+](=O)[O-])cc3c2C(=O)Nc2ccccc2O3)cc1	WT yeast gro inh 63.9

High-throughput results deposited in PubChem BioAssay by several laboratories.
